In ChEMBL document CHEMBL4014298, “Discovery of a series of 8-(1-phenylpyrrolidin-2-yl)-6-carboxamide-2-morpholino-4H-chromen-4-one as PI3Kβ/δ inhibitors for the treatment of PTEN-deficient tumours” (Bioorg Med Chem Lett, 2017):
Converted amounts (≈) assume the structure as drawn. The source made the active and inactive calls. The rule behind the calls is not given here.

Tests used:
[1] = biological target: Phosphatidylinositol 4,5-bisphosphate 3-kinase catalytic subunit gamma isoform (Mus musculus, UniProt Q9JHG7); assay: Inhibition of PI3Kgamma in mouse RAW264 cells assessed as decrease in AKT phosphorylation at Ser473; format: cell-based
Procedure, shortened: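 Mouse monocytic RAW264 cells; inhibition of AKT Ser473 phosphorylation measured; single determination (n=1).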

[2] = biological target: Phosphatidylinositol 4,5-bisphosphate 3-kinase catalytic subunit beta isoform (Homo sapiens, UniProt P42338); assay: Inhibition of PI3Kbeta in PTEN-deficient human MDA-MB-468 cells assessed as decrease in AKT phosphorylation at Ser473 measured after 2 hrs
[3] = Intrinsic clearance in human hepatocytes assessed per million cells; format: ADME, cell-based, Hepatocyte; details: read-out: CLH
[4] = Apparent permeability across apical to basolateral side in human Caco2 cells; details: Caco-2
[5] = AUC in mouse at 30 umol/kg, po; format: ADME; details: in vivo
[6] = biological target: Phosphatidylinositol 4,5-bisphosphate 3-kinase catalytic subunit alpha isoform (Homo sapiens, UniProt P42336); assay: Inhibition of recombinant human PI3Kalpha using PIP2 as substrate preincubated for 20 mins followed by substrate addition measured after 80 mins in presence of ATP by Kinase Glo luminescence assay
[7] = Clearance in dog blood at 4 umol/kg, iv or 10 umol/kg, po; format: ADME, organism-based, Canis lupus familiaris
[8] = Volume of distribution at steady state in mouse blood at 5 umol/kg, iv or 30 umol/kg, po; format: ADME, organism-based; details: read-out: Vdss
[9] = Volume of distribution at steady state in dog blood at 4 umol/kg, iv or 10 umol/kg, po; format: ADME, organism-based, Canis lupus familiaris; details: read-out: Vdss
[10] = Oral bioavailability in dog blood at 10 umol/kg; format: ADME, organism-based, Canis lupus familiaris
[11] = Fraction unbound in dog plasma; format: ADME, cell-free, Canis lupus familiaris
Procedure, shortened: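 Plasma protein binding in mouse, dog or human plasma, reported as fraction unbound (%).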

[12] = Intrinsic clearance in mouse hepatocytes assessed per million cells; format: ADME, cell-based, Hepatocyte; details: read-out: CLH
Procedure, shortened: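 Intrinsic clearance measured in mouse or dog hepatocytes, expressed as CL_int in […].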

[13] = Aqueous solubility of the compound in FASSIF; format: physicochemical
Procedure, shortened: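 Solubility from crystalline solid in Fasted Simulated Intestinal Fluid (FASSIF), µg/mL.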

[14] = Solubility of the compound in aqueous buffer at pH 6.5; format: physicochemical
Procedure, shortened: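 Solubility from crystalline solid in aqueous buffer, pH 6.5, µg/mL.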

Cytochrome P450 2C9 = Cytochrome P450 2C9 (Homo sapiens, UniProt P11712); assay: Inhibition of CYP2C9 (unknown origin); format: ADME
Cytochrome P450 2C19 = Cytochrome P450 2C19 (Homo sapiens, UniProt P33261); assay: Inhibition of CYP2C19 (unknown origin); format: ADME
Cytochrome P450 2D6 = Cytochrome P450 2D6 (Homo sapiens, UniProt P10635); assay: Inhibition of CYP2D6 (unknown origin); format: ADME
Cytochrome P450 3A4 = Cytochrome P450 3A4 (Homo sapiens, UniProt P08684); assay: Inhibition of CYP3A4 (unknown origin); format: ADME
[15] = biological target: MAP kinase-interacting serine/threonine-protein kinase 1 (Homo sapiens) (UniProt Q9BUB5); assay: Inhibition of human MNK1 (2 to 424 residues) at 1 uM after 5 mins in presence of [33P]ATP by filter binding assay relative to control
Mus musculus = assay: In vivo inhibition of AKT phosphorylation at Ser473 in nude mouse xenografted with PTEN-deficient human PC3 cells at 30 mg/kg, po administered as single dose measured after 30 mins to 8 hrs; format: functional, organism-based
Procedure, shortened: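 Single oral dose (100 or 30 mg/kg) to nude mice carrying PTEN-deficient PC3 prostate xenografts; tumour AKT Ser473 phosphorylation measured at 30 min, 2 h and 8 h, with free plasma concentration determined at same time points.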

PC-3 = assay: Antitumor activity against PTEN-deficient human PC3 cells xenografted in nude mouse assessed as tumor growth inhibition at 100 mg/kg, po bid relative to control; format: functional; details: PC-3, po, read-out: TGI
Procedure, shortened: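 Nude mice bearing PTEN-deficient PC3 prostate tumour xenografts; compound given orally twice daily (b.i.d.) at 100 or 50 mg/kg over chronic dosing; tumour growth inhibition versus control determined at end of study.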

Sphingosine kinase 1 = Sphingosine kinase 1 (Homo sapiens, UniProt Q9NYA1); assay: Inhibition of human SphK1 (1 to 384 residues) by ATP-Glo HTS assay
Procedure, shortened: (§1)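 Lipid kinase selectivity assessed in a 15-kinase panel (Dundee University lipid kinase panel), IC50 determined.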

[16] = biological target: Phosphatidylinositol 4,5-bisphosphate 3-kinase catalytic subunit gamma isoform (Homo sapiens, UniProt P48736); assay: Inhibition of human PI3Kgamma (2 to 1102 residues) by ADP Glo HTS assay; procedure, shortened: as §1
[17] = biological target: Phosphatidylinositol 4-kinase beta (Homo sapiens, UniProt Q9UBF8); assay: Inhibition of human PIK4Cbeta (1 to 801 residues) by ADP Glo HTS assay; procedure, shortened: as §1
[18] = biological target: Phosphatidylinositol 5-phosphate 4-kinase type-2 alpha (Homo sapiens, UniProt P48426); assay: Inhibition of human PIP5K2alpha (1 to 406 residues) by ADP Glo HTS assay; procedure, shortened: as §1
[19] = biological target: Diacylglycerol kinase gamma (Homo sapiens, UniProt P49619); assay: Inhibition of human DGKgamma (1 to 752 residues) by ADP Glo HTS assay; procedure, shortened: as §1
[20] = biological target: Diacylglycerol kinase zeta (Homo sapiens, UniProt Q13574); assay: Inhibition of human DGKzeta (1 to 929 residues) by ADP Glo HTS assay; procedure, shortened: as §1
[21] = biological target: Phosphatidylinositol 3-kinase regulatory subunit alpha (Homo sapiens, UniProt P27986); assay: Inhibition of human PI3K p85alpha (1 to 724 residues) by ADP Glo HTS assay; procedure, shortened: as §1
Sequence of Phosphatidylinositol 3-kinase regulatory subunit alpha (P27986 whole entry, the tested form may be a part): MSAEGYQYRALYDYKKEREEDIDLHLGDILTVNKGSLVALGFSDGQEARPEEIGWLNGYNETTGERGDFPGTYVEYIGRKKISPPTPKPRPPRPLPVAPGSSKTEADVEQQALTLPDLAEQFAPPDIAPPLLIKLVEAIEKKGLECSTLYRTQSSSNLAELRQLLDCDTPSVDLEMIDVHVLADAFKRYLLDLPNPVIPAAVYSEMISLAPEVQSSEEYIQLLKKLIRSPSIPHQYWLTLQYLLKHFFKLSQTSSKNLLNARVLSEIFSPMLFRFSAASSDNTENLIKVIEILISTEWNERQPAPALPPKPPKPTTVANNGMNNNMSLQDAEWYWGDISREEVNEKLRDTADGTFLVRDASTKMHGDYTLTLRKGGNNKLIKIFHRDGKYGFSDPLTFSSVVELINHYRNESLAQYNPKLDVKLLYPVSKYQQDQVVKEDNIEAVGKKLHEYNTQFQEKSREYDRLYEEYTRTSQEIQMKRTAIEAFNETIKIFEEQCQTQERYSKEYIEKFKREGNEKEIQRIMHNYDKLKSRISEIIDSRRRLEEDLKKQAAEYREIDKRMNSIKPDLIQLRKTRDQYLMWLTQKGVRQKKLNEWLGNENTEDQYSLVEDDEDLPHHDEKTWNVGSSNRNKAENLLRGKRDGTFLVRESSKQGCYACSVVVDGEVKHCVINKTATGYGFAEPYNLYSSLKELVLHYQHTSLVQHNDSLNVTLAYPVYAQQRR

Sequence of Phosphatidylinositol 4,5-bisphosphate 3-kinase catalytic subunit alpha isoform (P42336 whole entry, canonical isoform): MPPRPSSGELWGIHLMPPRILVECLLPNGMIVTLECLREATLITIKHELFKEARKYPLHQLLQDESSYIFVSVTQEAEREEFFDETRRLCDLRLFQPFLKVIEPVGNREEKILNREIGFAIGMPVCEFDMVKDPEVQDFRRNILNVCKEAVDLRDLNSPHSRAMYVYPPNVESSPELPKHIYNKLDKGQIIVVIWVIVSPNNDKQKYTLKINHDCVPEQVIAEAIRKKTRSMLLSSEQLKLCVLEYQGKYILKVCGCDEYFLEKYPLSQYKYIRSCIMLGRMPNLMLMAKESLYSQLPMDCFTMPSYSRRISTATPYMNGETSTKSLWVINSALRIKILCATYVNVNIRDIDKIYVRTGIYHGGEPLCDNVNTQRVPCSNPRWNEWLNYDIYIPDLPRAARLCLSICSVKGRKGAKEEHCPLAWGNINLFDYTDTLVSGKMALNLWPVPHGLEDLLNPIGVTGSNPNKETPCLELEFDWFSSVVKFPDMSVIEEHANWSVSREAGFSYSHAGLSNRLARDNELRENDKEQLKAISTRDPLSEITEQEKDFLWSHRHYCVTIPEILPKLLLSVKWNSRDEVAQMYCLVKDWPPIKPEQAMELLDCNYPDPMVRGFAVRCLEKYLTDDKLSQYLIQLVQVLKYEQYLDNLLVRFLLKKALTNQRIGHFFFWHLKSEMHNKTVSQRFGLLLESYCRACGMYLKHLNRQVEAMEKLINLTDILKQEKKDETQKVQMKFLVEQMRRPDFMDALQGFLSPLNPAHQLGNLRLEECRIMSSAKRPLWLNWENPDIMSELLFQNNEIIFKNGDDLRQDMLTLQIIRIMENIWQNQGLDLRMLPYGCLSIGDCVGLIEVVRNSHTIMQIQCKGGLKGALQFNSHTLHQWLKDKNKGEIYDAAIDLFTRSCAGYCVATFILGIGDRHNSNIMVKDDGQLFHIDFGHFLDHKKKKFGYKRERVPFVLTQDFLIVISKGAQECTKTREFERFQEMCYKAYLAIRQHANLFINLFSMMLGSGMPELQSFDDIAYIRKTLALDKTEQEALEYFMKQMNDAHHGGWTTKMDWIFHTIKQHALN
Sequence of Sphingosine kinase 1 (Q9NYA1 whole entry, the tested form may be a part): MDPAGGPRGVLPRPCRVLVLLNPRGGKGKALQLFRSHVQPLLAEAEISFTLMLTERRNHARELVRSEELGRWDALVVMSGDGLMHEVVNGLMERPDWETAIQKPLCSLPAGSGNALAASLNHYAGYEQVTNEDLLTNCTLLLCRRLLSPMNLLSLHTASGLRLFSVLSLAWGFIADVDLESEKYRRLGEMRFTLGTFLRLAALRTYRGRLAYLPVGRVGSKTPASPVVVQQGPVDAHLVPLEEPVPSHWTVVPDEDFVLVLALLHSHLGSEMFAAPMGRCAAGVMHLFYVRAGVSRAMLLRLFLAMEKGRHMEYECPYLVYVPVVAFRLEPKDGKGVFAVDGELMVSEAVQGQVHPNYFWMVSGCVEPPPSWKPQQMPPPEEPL
Sequence of Cytochrome P450 2C9 (P11712 whole entry): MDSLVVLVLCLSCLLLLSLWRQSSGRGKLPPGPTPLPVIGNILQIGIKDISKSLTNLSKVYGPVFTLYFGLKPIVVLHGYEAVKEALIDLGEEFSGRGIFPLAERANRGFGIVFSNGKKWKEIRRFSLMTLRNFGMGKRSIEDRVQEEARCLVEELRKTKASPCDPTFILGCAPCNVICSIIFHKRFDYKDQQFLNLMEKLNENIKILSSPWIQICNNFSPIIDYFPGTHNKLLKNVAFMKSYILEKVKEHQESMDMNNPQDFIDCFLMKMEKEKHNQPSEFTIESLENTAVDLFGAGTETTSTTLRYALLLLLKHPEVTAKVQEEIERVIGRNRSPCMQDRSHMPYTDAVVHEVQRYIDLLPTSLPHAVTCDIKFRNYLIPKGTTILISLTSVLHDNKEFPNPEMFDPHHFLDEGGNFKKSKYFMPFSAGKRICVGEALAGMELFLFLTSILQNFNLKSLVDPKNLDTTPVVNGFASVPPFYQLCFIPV
Sequence of Cytochrome P450 3A4 (P08684 whole entry, the tested form may be a part): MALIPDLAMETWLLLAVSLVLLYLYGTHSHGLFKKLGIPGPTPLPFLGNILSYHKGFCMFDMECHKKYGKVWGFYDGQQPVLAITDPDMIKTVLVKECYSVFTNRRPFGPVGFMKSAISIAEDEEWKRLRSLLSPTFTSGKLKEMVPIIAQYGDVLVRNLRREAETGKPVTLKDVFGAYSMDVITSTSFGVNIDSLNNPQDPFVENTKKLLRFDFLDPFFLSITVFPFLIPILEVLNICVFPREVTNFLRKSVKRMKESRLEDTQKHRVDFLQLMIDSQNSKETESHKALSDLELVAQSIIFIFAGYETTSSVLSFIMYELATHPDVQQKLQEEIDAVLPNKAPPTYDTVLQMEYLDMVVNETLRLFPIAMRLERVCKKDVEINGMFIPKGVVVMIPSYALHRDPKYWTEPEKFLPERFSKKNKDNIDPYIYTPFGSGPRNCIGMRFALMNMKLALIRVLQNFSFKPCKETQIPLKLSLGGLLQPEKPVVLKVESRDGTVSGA
Sequence of Phosphatidylinositol 4-kinase beta (Q9UBF8 whole entry, the tested form may be a part): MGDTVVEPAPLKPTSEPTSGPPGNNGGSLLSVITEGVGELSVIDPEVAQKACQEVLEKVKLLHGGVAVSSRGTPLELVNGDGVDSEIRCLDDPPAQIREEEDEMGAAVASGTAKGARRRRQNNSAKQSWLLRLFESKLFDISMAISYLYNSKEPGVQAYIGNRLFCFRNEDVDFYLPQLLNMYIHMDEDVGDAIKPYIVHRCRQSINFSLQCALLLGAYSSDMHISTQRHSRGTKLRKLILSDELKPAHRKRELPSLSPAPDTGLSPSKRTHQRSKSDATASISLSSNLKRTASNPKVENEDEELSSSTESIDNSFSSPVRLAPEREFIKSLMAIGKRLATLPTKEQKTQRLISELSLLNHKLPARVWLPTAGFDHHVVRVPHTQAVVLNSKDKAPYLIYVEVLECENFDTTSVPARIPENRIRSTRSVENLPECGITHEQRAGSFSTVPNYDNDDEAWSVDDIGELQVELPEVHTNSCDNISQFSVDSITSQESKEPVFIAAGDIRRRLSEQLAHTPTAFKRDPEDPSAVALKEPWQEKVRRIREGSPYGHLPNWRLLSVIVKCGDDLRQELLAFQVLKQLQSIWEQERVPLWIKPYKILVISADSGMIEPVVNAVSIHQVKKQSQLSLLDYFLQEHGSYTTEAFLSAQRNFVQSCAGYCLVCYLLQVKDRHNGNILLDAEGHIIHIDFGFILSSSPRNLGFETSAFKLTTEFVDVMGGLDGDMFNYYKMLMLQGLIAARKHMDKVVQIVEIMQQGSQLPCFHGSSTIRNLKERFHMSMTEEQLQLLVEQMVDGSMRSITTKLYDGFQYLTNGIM
Sequence of Cytochrome P450 2C19 (P33261 whole entry): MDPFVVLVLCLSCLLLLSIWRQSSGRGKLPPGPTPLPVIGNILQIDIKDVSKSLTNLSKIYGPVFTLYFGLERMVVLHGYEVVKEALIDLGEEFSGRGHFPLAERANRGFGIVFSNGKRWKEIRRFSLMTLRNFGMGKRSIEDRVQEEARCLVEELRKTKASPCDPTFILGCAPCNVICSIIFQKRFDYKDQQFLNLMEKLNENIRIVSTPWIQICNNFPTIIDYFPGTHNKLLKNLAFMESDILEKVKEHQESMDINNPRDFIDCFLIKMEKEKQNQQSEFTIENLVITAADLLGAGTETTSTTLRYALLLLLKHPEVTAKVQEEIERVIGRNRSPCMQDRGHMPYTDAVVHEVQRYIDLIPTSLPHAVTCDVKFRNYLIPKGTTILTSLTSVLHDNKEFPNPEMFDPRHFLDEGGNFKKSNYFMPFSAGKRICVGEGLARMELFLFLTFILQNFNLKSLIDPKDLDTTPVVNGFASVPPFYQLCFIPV
Sequence of Cytochrome P450 2D6 (P10635 whole entry): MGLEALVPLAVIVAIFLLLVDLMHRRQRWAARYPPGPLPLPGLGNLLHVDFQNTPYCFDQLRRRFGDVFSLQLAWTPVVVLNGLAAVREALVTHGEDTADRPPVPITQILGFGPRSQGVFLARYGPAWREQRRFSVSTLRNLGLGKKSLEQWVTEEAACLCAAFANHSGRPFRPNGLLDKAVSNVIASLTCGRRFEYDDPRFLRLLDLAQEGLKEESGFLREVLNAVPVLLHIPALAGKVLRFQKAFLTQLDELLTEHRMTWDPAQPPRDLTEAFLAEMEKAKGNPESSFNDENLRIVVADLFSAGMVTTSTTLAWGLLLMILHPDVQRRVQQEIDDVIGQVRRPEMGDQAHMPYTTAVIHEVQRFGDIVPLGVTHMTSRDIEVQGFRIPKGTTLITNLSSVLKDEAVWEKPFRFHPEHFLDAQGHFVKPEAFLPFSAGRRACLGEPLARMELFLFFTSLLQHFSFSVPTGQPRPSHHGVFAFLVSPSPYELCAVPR

## O=C(c1cc([C@H]2CCCN2c2cc(F)cc(F)c2)c2oc(N3CCOCC3)cc(=O)c2c1)N1CCOCC1
[1]
  IC50: 1500 nM
[2]
  IC50: 1.1 nM
[3]
  hepatocyte CLint: 2.7 to 5 µL/min/1e6 cells
[4]
  Papp A→B: 18 ×10⁻⁶ cm/s
[5]
  AUC: 2.8 µM·h
[6]
  IC50: 13 nM
[7]
  clearance: 23 mL/min/kg
[8]
  Vd: 1 L/kg
[9]
  Vd: 1.2 L/kg
[10]
  bioavailability: 29%
[11]
  fraction unbound: 0.28
[12]
  hepatocyte CLint: 68 µL/min/1e6 cells
[13]
  solubility: 430 µg/mL (≈ 818 µM)
[14]
  solubility: 230 µg/mL (≈ 438 µM)
Cytochrome P450 2C9
  IC50: > 30 µM
Cytochrome P450 2C19
  IC50: > 30 µM
Cytochrome P450 2D6
  IC50: > 30 µM
Cytochrome P450 3A4
  IC50: > 30 µM
[15]
  inhibition: 36%
Mus musculus
  inhibition: Active
PC-3
  inhibition in vivo at 100 mg/kg: 83%
Sphingosine kinase 1
  IC50: 29 µM
[16]
  IC50: > 50 µM
[17]
  IC50: > 50 µM
[18]
  IC50: > 50 µM
[19]
  IC50: > 50 µM
[20]
  IC50: > 50 µM
[21]
  IC50: > 50 µM
